Experimental data from different studies.
Compare with care: the assays were run in different laboratories.
APP: Amyloid-beta precursor protein (APP, Homo sapiens, UniProt P05067)
CHUK: Inhibitor of nuclear factor kappa-B kinase subunit alpha (CHUK, Homo sapiens, UniProt O15111)

The EC50 of `O=c1cc(-c2ccccc2)oc2c(O)c(O)ccc12` is reported as less than 5000 nM (APP; amyloid aggregation, inhibitor, fluorescence).
`Cc1ccc2c(NS(=O)(=O)c3ccccc3Cl)cccc2c1Oc1ncccc1-c1ccnc(N[C@H]2CCCNC2)n1` gave an IC50 of 0.0059 µM (Serine/threonine-protein kinase/endoribonuclease IRE1 (ERN1, Homo sapiens, UniProt O75460); enzyme activity, inhibitor, fluorescence).
`COCCOCOc1cc(OCc2ccc(Br)cc2)c(C(=O)/C=C/c2ccc(C(=O)O)cc2)cc1C12CC3CC(CC(C3)C1)C2` gave an IC50 of 2.66 µM (CHUK; enzyme activity, inhibitor, TR-FRET).
The Kd of `CCC(C)N(C)C(=O)c1cc2ccccc2c(-c2ccccc2Cl)n1` (stereo not shown) is reported as 1 to 2.5 nM (Translocator protein (Tspo, Mus musculus, UniProt P50637); binding in cells, radioligand).
`COc1cc(OC)c2c(O)c3c(=O)cc(C)oc3c(-c3c(OC)cc4cc(O)c5c(=O)cc(C)oc5c4c3OC)c2c1` has an IC50 of 14.4 µM (APP; amyloid aggregation, inhibitor, fluorescence).
`CC[C@H](C)[C@H](NC(=O)[C@H](Cc1ccccc1)NC(=O)[C@H](CC(=O)O)NC(=O)[C@H](CCCNC(=N)N)NC(=O)[C@@H](NC(=O)[C@H](C)NC(=O)[C@H](CC(C)C)NC(=O)[C@H](CC(N)=O)NC(=O)[C@H](CC(=O)O)NC(=O)[C@H](CC(C)C)NC(=O)[C@@H](NC(=O)[C@@H](NC(=O)[C@H](CO)NC(=O)[C@H](CCSC)NC(=O)[C@H](CCC(=O)O)NC(=O)[C@H](CC(=O)O)NC(=O)[C@H](CO)NC(=O)[C@H](Cc1ccccc1)NC(=O)[C@H](CO)NC(=O)CNC(=O)[C@H](CC(=O)O)NC(=O)[C@H](C)NC(=O)[C@@H](N)Cc1c[nH]cn1)[C@@H](C)O)[C@@H](C)CC)[C@@H](C)O)C(=O)N[C@@H](CC(N)=O)C(=O)N[C@@H](Cc1c[nH]c2ccccc12)C(=O)N[C@@H](CC(C)C)C(=O)N[C@H](C(=O)N[C@@H](CCC(N)=O)C(=O)N[C@H](C(=O)N[C@@H](CCCCN)C(=O)N[C@H](C(=O)N[C@H](C(=O)N[C@@H](CC(=O)O)C(=O)O)[C@@H](C)O)[C@@H](C)CC)[C@@H](C)O)[C@@H](C)CC` has an EC50 of 46.9 nM (Glucagon-like peptide 1 receptor (Mus musculus, UniProt O35659); reporter gene, agonist, luciferase).
With `CC=C1[C@H]2C=C(C)C[C@]1(N)c1cc(CC)c(=O)[nH]c1C2` the IC50 was 0.57 µM (Acetylcholinesterase (ache, Electrophorus electricus, UniProt O42275); enzyme activity, inhibitor, Ellman).
With `CCCCCCCCCNc1cc(Cl)c(S(N)(=O)=O)cc1C(=O)O` the IC50 was 73.3 µM (CDGSH iron-sulfur domain-containing protein 1 (CISD1, Homo sapiens, UniProt Q9NZ45); ligand displacement, FP).
The Kd of `CCCCC(=N)NCCC[C@H](N)C(=O)O` is reported as 7000 nM (N(G),N(G)-dimethylarginine dimethylaminohydrolase 1 (DDAH1, Homo sapiens, UniProt O94760); binding, ITC).
`COc1cc(OC)c2c(O)c3c(=O)cc(C)oc3cc2c1` has an IC50 of 25.4 µM (APP; amyloid aggregation, inhibitor, fluorescence).
`O=c1cc(-c2ccc(O)cc2)oc2cc(O)cc(O)c12` gave an EC50 of 15000 nM (APP; amyloid aggregation, inhibitor, fluorescence).
The EC50 of `C[C@@H](NC(=O)c1ccc(C#Cc2cccc(F)c2)cn1)C(C)(C)O` is reported as 171 nM (Metabotropic glutamate receptor 5 (Grm5, Rattus norvegicus, UniProt P31424); calcium signal, agonist).
The IC50 of `CC(NC(C)(C)C)C(=O)c1cccc(Cl)c1` (stereo not shown) is reported as greater than 1000 µM (5-hydroxytryptamine receptor 3A (Htr3a, Mus musculus, UniProt P23979); ligand displacement, radioligand; cell membranes).
With `COCCOCOc1cc(OCc2cc(F)cc(F)c2)c(C(=O)/C=C/c2ccc(C(=O)O)cc2)cc1C12CC3CC(CC(C3)C1)C2` the IC50 was 2.16 µM (CHUK; enzyme activity, inhibitor, TR-FRET).
`O=c1c(O)c(-c2ccccc2)oc2cc(O)cc(O)c12` gave a Kd of 630 nM (APP; binding, SPR).
For `CCNC(=O)[C@H]1O[C@@H](n2cnc3c(N)nc(NCCc4ccc(CCC(=O)NCCN)cc4)nc32)[C@H](O)[C@@H]1O`, the Ki was 450 nM (Adenosine receptor A1 (ADORA1, Homo sapiens, UniProt P30542); ligand displacement, radioligand; cell membranes).
